Data published in ChEMBL document CHEMBL1255365, “In vitro antifungal susceptibility and molecular characterization of clinical isolates of Fusarium verticillioides (F. moniliforme) and Fusarium thapsinum” (2008).
Values after ≈ are worked out from the molar mass of the structure shown.

Legend:
Format in all cases: functional
[1] = Antifungal activity against Fusarium thapsinum by microdilution method; conditions: Gibberella thapsina
How it was run: (§1)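 Clinical isolates grown on potato dextrose agar for 7 days at 25°C. Susceptibility tested by modified NCCLS (2002) broth microdilution reference method for filamentous fungi. Final inoculum 4 × 10^3 to 5 × 10^4 conidia/ml. Final drug ranges: 64–0.12 μg/ml for fluconazole and flucytosine, 128–0.25 μg/ml for micafungin, 16–0.03 μg/ml for the other azoles, amphotericin B and terbinafine.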

Fusarium verticillioides [2] = test: Antifungal activity against Fusarium moniliforme clade 3 by microdilution method; how it was run: as §1
Fusarium verticillioides [3] = test: Antifungal activity against Fusarium moniliforme clade 2 by microdilution method; how it was run: as §1
Fusarium verticillioides [4] = test: Antifungal activity against Fusarium moniliforme clade 1 by microdilution method; how it was run: as §1

Structure (SMILES)	MIC [1]	MIC (Fusarium verticillioides [2])	MIC (Fusarium verticillioides [3])	MIC (Fusarium verticillioides [4])
C[C@@H](c1ncncc1F)[C@](O)(Cn1cncn1)c1ccc(F)cc1F [VORICONAZOLE]	2.64 µg/mL (≈ 7.56 µM)	2 µg/mL (≈ 5.73 µM)	2.83 µg/mL (≈ 8.1 µM)	2 µg/mL (≈ 5.73 µM)
CCC(C)n1ncn(-c2ccc(N3CCN(c4ccc(OCC5COC(Cn6cncn6)(c6ccc(Cl)cc6Cl)O5)cc4)CC3)cc2)c1=O (configuration not stated) [ITRACONAZOLE]	> 16 µg/mL	> 16 µg/mL	> 16 µg/mL	12.7 µg/mL (≈ 18 µM)
CC(=O)N1CCN(c2ccc(OCC3COC(Cn4ccnc4)(c4ccc(Cl)cc4Cl)O3)cc2)CC1 (configuration not stated) [KETOCONAZOLE]	> 16 µg/mL	8 µg/mL (≈ 15.1 µM)	8 µg/mL (≈ 15.1 µM)	2 µg/mL (≈ 3.76 µM)
C[C@@H]1[C@H](O)[C@@H](C)/C=C/C=C/C=C/C=C/C=C/C=C/C=C/[C@H](O[C@@H]2O[C@H](C)[C@@H](O)[C@H](N)[C@@H]2O)C[C@@H]2O[C@](O)(C[C@@H](O)C[C@@H](O)[C@H](O)CC[C@@H](O)C[C@@H](O)CC(=O)O[C@H]1C)C[C@H](O)[C@H]2C(=O)O [AMPHOTERICIN B]	2.64 µg/mL (≈ 2.86 µM)	2 µg/mL (≈ 2.16 µM)	2.24 µg/mL (≈ 2.42 µM)	2.41 µg/mL (≈ 2.61 µM)
C[C@@H](n1cnc2cc(Cl)ccc2c1=O)[C@](O)(Cn1cncn1)c1ccc(F)cc1F [ALBACONAZOLE]	18.4 µg/mL (≈ 42.6 µM)	5.66 µg/mL (≈ 13.1 µM)	3.56 µg/mL (≈ 8.24 µM)	3.03 µg/mL (≈ 7.02 µM)
C[C@@H](c1nc(-c2ccc(C#N)cc2)cs1)[C@](O)(Cn1cncn1)c1ccc(F)cc1F [RAVUCONAZOLE]	18.4 µg/mL (≈ 42 µM)	4 µg/mL (≈ 9.14 µM)	2.24 µg/mL (≈ 5.12 µM)	1.45 µg/mL (≈ 3.31 µM)
CC[C@@H]([C@H](C)O)n1ncn(-c2ccc(N3CCN(c4ccc(OC[C@@H]5CO[C@@](Cn6cncn6)(c6ccc(F)cc6F)C5)cc4)CC3)cc2)c1=O [POSACONAZOLE]	> 16 µg/mL	1 µg/mL (≈ 1.43 µM)	0.89 µg/mL (≈ 1.27 µM)	0.79 µg/mL (≈ 1.13 µM)
CN(C/C=C/C#CC(C)(C)C)Cc1cccc2ccccc12 [TERBINAFINE]	0.44 µg/mL (≈ 1.51 µM)	0.25 µg/mL (≈ 0.858 µM)	0.31 µg/mL (≈ 1.06 µM)	0.21 µg/mL (≈ 0.721 µM)
